ChEMBL document CHEMBL1127424, “7-azetidinylquinolones as antibacterial agents. 2. Synthesis and biological activity of 7-(2,3-disubstituted-1-azetidinyl)-4-oxoquinoline- and -1,8-naphthyridine-3-carboxylic acids. Properties and structure-activity relationships of quinolones with an azetidine moiety” (J Med Chem, 1994)
Values after ≈ are worked out from the molar mass of the structure shown. Values belong to the molecule of their own block, whether it stands above or below them.

What was measured:
[1] = HPLC capacity factor (k'); format: ADME
Procedure, shortened: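 Ion-pair reversed-phase HPLC on ODS-2 (10 μm) at 45 °C. Mobile phase: 10 mM sodium heptanesulfonate plus 50 mM KH2PO4 (pH 3.5)–methanol 45:55, 1 mL/min. Samples at 100 μg/mL in DMF, injected in duplicate, UV 280 nm. k' = (tR − t0)/t0.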

Enterobacter cloacae = test: In vitro minimum inhibitory concentration for Enterobacter cloacae ATCC 23355; format: functional
[2] = system: Staphylococcus epidermidis; test: In vitro minimum inhibitory concentration for Staphylococcus epidermidis ATCC 155-1; format: functional
Procedure, shortened: (§1)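 Serial 2-fold agar dilution in Mueller Hinton medium, run alongside a reference quinolone. Inoculum adjusted to 10⁸ cfu/mL; compound range 0.007–16 μg/mL.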

Morganella morganii = test: In vitro minimum inhibitory concentration for Morganella morganii ATCC 8019; format: functional; procedure, shortened: as §1
Bacillus subtilis = test: In vitro minimum inhibitory concentration for Bacillus subtilis ATCC 6633; format: functional; procedure, shortened: as §1
Staphylococcus aureus = test: In vitro minimum inhibitory concentration for Staphylococcus aureus ATCC 25178; format: functional; procedure, shortened: as §1
Proteus vulgaris = test: In vitro minimum inhibitory concentration for Proteus vulgaris ATCC 8427; format: functional; procedure, shortened: as §1
Pseudomonas aeruginosa = test: In vitro minimum inhibitory concentration for Pseudomonas aeruginosa ATCC 10145; format: functional; procedure, shortened: as §1
Klebsiella pneumoniae = test: In vitro minimum inhibitory concentration to inhibit Klebsiella pneumoniae ATCC 10031; format: functional; procedure, shortened: as §1
Escherichia coli = test: In vitro minimum inhibitory concentration for Escherichia coli ATCC 10799; format: functional; procedure, shortened: as §1
Bacillus cereus = test: In vitro minimum inhibitory concentration for Bacillus cereus ATCC 11778; format: functional; procedure, shortened: as §1
Enterococcus faecalis = test: In vitro minimum inhibitory concentration for Streptococcus faecalis ATCC 10541; format: functional; procedure, shortened: as §1

Log k' [1]: 0.2148
SMILES: CC1(O)CN(c2cc3c(cc2F)c(=O)c(C(=O)O)cn3C2CC2)C1

Log k' [1]: -0.0332
SMILES: CC1(N)CN(c2c(F)cc3c(=O)c(C(=O)O)cn(CCF)c3c2Cl)C1

Log k' [1]: 0.3189
SMILES: CC1(N)CN(c2c(F)c(N)c3c(=O)c(C(=O)O)cn(-c4ccc(F)cc4F)c3c2F)C1

Log k' [1]: 0.238
SMILES: CC1(N)CN(c2c(F)cc3c(=O)c(C(=O)O)cn(-c4ccc(F)cc4F)c3c2F)C1

Log k' [1]: 0.128
SMILES: NC1CN(c2c(F)cc3c(=O)c(C(=O)O)cn(-c4ccc(F)cc4F)c3c2Cl)C1

MIC (Enterobacter cloacae): 0.5 µg/mL (≈ 1.37 µM)
Log k' [1]: 0.679
MIC [2]: 0.5 µg/mL (≈ 1.37 µM)
MIC (Morganella morganii): 1 µg/mL (≈ 2.74 µM)
MIC (Bacillus subtilis): 0.12 µg/mL (≈ 0.329 µM)
MIC (Staphylococcus aureus): 1 µg/mL (≈ 2.74 µM)
MIC (Proteus vulgaris): 0.5 µg/mL (≈ 1.37 µM)
MIC (Pseudomonas aeruginosa): 8 µg/mL (≈ 22 µM)
MIC (Klebsiella pneumoniae): 0.5 µg/mL (≈ 1.37 µM)
MIC (Escherichia coli): 1 µg/mL (≈ 2.74 µM)
MIC (Bacillus cereus): 0.5 µg/mL (≈ 1.37 µM)
MIC (Enterococcus faecalis): 8 µg/mL (≈ 22 µM)
SMILES: CC[C@H]1[C@@H](O)CN1c1c(F)cc2c(=O)c(C(=O)O)cn(C3CC3)c2c1F

Log k' [1]: -0.0388
SMILES: CC1(N)CN(c2nc3c(cc2F)c(=O)c(C(=O)O)cn3-c2ccc(F)cc2)C1

Log k' [1]: -0.0782
SMILES: CC1(CN)CN(c2cc3c(cc2F)c(=O)c(C(=O)O)cn3C2CC2)C1

Log k' [1]: 0.2742
SMILES: CCNCC1CN(c2c(F)cc3c(=O)c(C(=O)O)cn(C4CC4)c3c2F)C1

Log k' [1]: -0.0118
SMILES: CCNCC1(C)CN(c2c(F)cc3c(=O)c(C(=O)O)cn(C4CC4)c3c2F)C1

Log k' [1]: 0.1424
SMILES: Nc1c(F)c(N2CC(N)C2)c(F)c2c1c(=O)c(C(=O)O)cn2-c1ccc(F)cc1F

Log k' [1]: 0.2546
SMILES: CC1(N)CN(c2c(F)cc3c(=O)c(C(=O)O)cn(-c4ccc(F)cc4)c3c2Cl)C1

MIC (Enterobacter cloacae): 0.03 µg/mL (≈ 0.0807 µM)
Log k' [1]: 0.0166
MIC [2]: 0.12 µg/mL (≈ 0.323 µM)
MIC (Morganella morganii): 0.03 µg/mL (≈ 0.0807 µM)
MIC (Bacillus subtilis): 0.06 µg/mL (≈ 0.161 µM)
MIC (Staphylococcus aureus): 0.12 µg/mL (≈ 0.323 µM)
MIC (Proteus vulgaris): 0.25 µg/mL (≈ 0.672 µM)
MIC (Pseudomonas aeruginosa): 1 µg/mL (≈ 2.69 µM)
MIC (Klebsiella pneumoniae): 0.03 µg/mL (≈ 0.0807 µM)
MIC (Escherichia coli): 0.03 µg/mL (≈ 0.0807 µM)
MIC (Bacillus cereus): 0.25 µg/mL (≈ 0.672 µM)
MIC (Enterococcus faecalis): 0.5 µg/mL (≈ 1.34 µM)
SMILES: C[C@H]1[C@H](N)CN1c1c(F)cc2c(=O)c(C(=O)O)cn(CCF)c2c1Cl

Log k' [1]: 0.0792
SMILES: CC1(N)CN(c2nc3c(cc2F)c(=O)c(C(=O)O)cn3-c2ccc(F)cc2F)C1

MIC (Enterobacter cloacae): 0.12 µg/mL (≈ 0.345 µM)
Log k' [1]: 0.1399
MIC [2]: 0.25 µg/mL (≈ 0.72 µM)
MIC (Morganella morganii): 0.25 µg/mL (≈ 0.72 µM)
MIC (Bacillus subtilis): 0.06 µg/mL (≈ 0.173 µM)
MIC (Staphylococcus aureus): 0.25 µg/mL (≈ 0.72 µM)
MIC (Proteus vulgaris): 0.25 µg/mL (≈ 0.72 µM)
MIC (Pseudomonas aeruginosa): 2 µg/mL (≈ 5.76 µM)
MIC (Klebsiella pneumoniae): 0.015 µg/mL (≈ 0.0432 µM)
MIC (Escherichia coli): 0.25 µg/mL (≈ 0.72 µM)
MIC (Bacillus cereus): 0.25 µg/mL (≈ 0.72 µM)
MIC (Enterococcus faecalis): 0.5 µg/mL (≈ 1.44 µM)
SMILES: C[C@H]1[C@H](N)CN1c1cc2c(cc1F)c(=O)c(C(=O)O)cn2C(C)(C)C

Log k' [1]: -0.106
SMILES: CCNCC1CN(c2cc3c(cc2F)c(=O)c(C(=O)O)cn3C2CC2)C1

Log k' [1]: -0.2296
SMILES: CCn1cc(C(=O)O)c(=O)c2cc(F)c(N3CC(C)(N)C3)nc21

Log k' [1]: -0.0757
SMILES: CCn1cc(C(=O)O)c(=O)c2cc(F)c(N3CC(C)(N)C3)c(F)c21

Log k' [1]: -0.0223
SMILES: CC1(N)CN(c2cc3c(cc2F)c(=O)c(C(=O)O)cn3-c2ccc(F)cc2)C1

Log k' [1]: -0.1549
SMILES: NCC1CN(c2cc3c(cc2F)c(=O)c(C(=O)O)cn3C2CC2)C1

Log k' [1]: -0.0438
SMILES: CC1(CN)CN(c2c(F)cc3c(=O)c(C(=O)O)cn(C4CC4)c3c2F)C1

MIC (Enterobacter cloacae): 0.25 µg/mL (≈ 0.722 µM)
Log k' [1]: 0.599
MIC [2]: 0.12 µg/mL (≈ 0.346 µM)
MIC (Morganella morganii): 0.5 µg/mL (≈ 1.44 µM)
MIC (Bacillus subtilis): 0.03 µg/mL (≈ 0.0866 µM)
MIC (Staphylococcus aureus): 0.25 µg/mL (≈ 0.722 µM)
MIC (Proteus vulgaris): 0.25 µg/mL (≈ 0.722 µM)
MIC (Pseudomonas aeruginosa): 2 µg/mL (≈ 5.77 µM)
MIC (Klebsiella pneumoniae): 0.12 µg/mL (≈ 0.346 µM)
MIC (Escherichia coli): 0.25 µg/mL (≈ 0.722 µM)
MIC (Bacillus cereus): 0.12 µg/mL (≈ 0.346 µM)
MIC (Enterococcus faecalis): 2 µg/mL (≈ 5.77 µM)
SMILES: C[C@H]1N(c2cc3c(cc2F)c(=O)c(C(=O)O)cn3C2CC2)C[C@]1(C)O

MIC (Enterobacter cloacae): 0.12 µg/mL (≈ 0.343 µM)
Log k' [1]: 0.518
MIC [2]: 0.06 µg/mL (≈ 0.171 µM)
MIC (Morganella morganii): 0.25 µg/mL (≈ 0.714 µM)
MIC (Bacillus subtilis): 0.015 µg/mL (≈ 0.0428 µM)
MIC (Staphylococcus aureus): 0.12 µg/mL (≈ 0.343 µM)
MIC (Proteus vulgaris): 0.12 µg/mL (≈ 0.343 µM)
MIC (Pseudomonas aeruginosa): 2 µg/mL (≈ 5.71 µM)
MIC (Klebsiella pneumoniae): 0.015 µg/mL (≈ 0.0428 µM)
MIC (Escherichia coli): 0.25 µg/mL (≈ 0.714 µM)
MIC (Bacillus cereus): 0.06 µg/mL (≈ 0.171 µM)
MIC (Enterococcus faecalis): 1 µg/mL (≈ 2.85 µM)
SMILES: C[C@@H]1[C@@H](O)CN1c1c(F)cc2c(=O)c(C(=O)O)cn(C3CC3)c2c1F

MIC (Enterobacter cloacae): 0.12 µg/mL (≈ 0.346 µM)
Log k' [1]: -0.0223
MIC [2]: 0.12 µg/mL (≈ 0.346 µM)
MIC (Morganella morganii): 0.25 µg/mL (≈ 0.722 µM)
MIC (Bacillus subtilis): 0.06 µg/mL (≈ 0.173 µM)
MIC (Staphylococcus aureus): 0.12 µg/mL (≈ 0.346 µM)
MIC (Proteus vulgaris): 0.5 µg/mL (≈ 1.44 µM)
MIC (Pseudomonas aeruginosa): 2 µg/mL (≈ 5.77 µM)
MIC (Klebsiella pneumoniae): 0.06 µg/mL (≈ 0.173 µM)
MIC (Escherichia coli): 0.25 µg/mL (≈ 0.722 µM)
MIC (Bacillus cereus): 0.06 µg/mL (≈ 0.173 µM)
MIC (Enterococcus faecalis): 2 µg/mL (≈ 5.77 µM)
SMILES: CC1(C)[C@@H](N)CN1c1nc2c(cc1F)c(=O)c(C(=O)O)cn2C1CC1

Log k' [1]: 0.303
SMILES: CNC1(C)CN(c2cc3c(cc2F)c(=O)c(C(=O)O)cn3C(C)(C)C)C1

Log k' [1]: 0.115
SMILES: CNC1CN(c2c(F)cc3c(=O)c(C(=O)O)cn(C4CC4)c3c2Cl)C1

Log k' [1]: 0.1751
SMILES: CC1(N)CN(c2c(F)cc3c(=O)c(C(=O)O)cn(C(C)(C)C)c3c2F)C1

Log k' [1]: 0.0969
SMILES: CC1(N)CN(c2cc3c(cc2F)c(=O)c(C(=O)O)cn3-c2ccc(F)cc2F)C1

MIC (Enterobacter cloacae): 0.06 µg/mL (≈ 0.165 µM)
Log k' [1]: 0.1903
MIC [2]: 0.12 µg/mL (≈ 0.33 µM)
MIC (Morganella morganii): 0.12 µg/mL (≈ 0.33 µM)
MIC (Bacillus subtilis): 0.015 µg/mL (≈ 0.0413 µM)
MIC (Staphylococcus aureus): 0.12 µg/mL (≈ 0.33 µM)
MIC (Proteus vulgaris): 0.25 µg/mL (≈ 0.688 µM)
MIC (Pseudomonas aeruginosa): 2 µg/mL (≈ 5.5 µM)
MIC (Klebsiella pneumoniae): 0.03 µg/mL (≈ 0.0826 µM)
MIC (Escherichia coli): 0.12 µg/mL (≈ 0.33 µM)
MIC (Bacillus cereus): 0.12 µg/mL (≈ 0.33 µM)
MIC (Enterococcus faecalis): 0.5 µg/mL (≈ 1.38 µM)
SMILES: CC1(C)[C@@H](N)CN1c1c(F)cc2c(=O)c(C(=O)O)cn(C3CC3)c2c1F

Log k' [1]: 0.7591
SMILES: CCC1(O)CN(c2c(F)cc3c(=O)c(C(=O)O)cn(C4CC4)c3c2F)C1
